ChEMBL document CHEMBL3120097, “HCV NS5A replication complex inhibitors. Part 4. Optimization for genotype 1a replicon inhibitory activity” (J Med Chem, 2014)

Legend:
[1] = system: Bovine viral diarrhea virus 1; experiment: Antiviral activity against BVDV infected in bovine MDBK cells after 72 hrs by luciferase reporter gene assay; format: functional, organism-based; conditions: Bovine viral diarrhea virus isolates and strains
[2] = Cytotoxicity against bovine MDBK cells after 3 days by CellTitre-Blue assay; format: cell-based, Bos taurus; conditions: cattle
[3] = system: Hepatitis C virus; experiment: Antiviral activity against HCV genotype 1b infected in human HuH7 cells after 72 hrs by FRET assay; format: functional, organism-based, Hepacivirus hominis; conditions: Huh-7, 72 h
Method in brief: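 Replicon cells seeded 10K/well, attached overnight; compounds added with 0.5% v/v DMSO vehicle controls, typically 72 h. Alamar blue read first, then cells PBS-rinsed and lysed with reagent holding 150 mM NaCl and 20 μM final EDANS/DABCYL NS3 protease peptide; kinetic fluorescence 340/490 nm. EC₅₀ = concentration halving background-subtracted FRET signal versus DMSO wells.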

[4] = system: Hepatitis C virus; experiment: Antiviral activity against HCV genotype 1a H77c infected in human HuH7 cells after 72 hrs; conditions: Huh-7, 72 h

With O=C(Nc1ccc(/C=C/c2ccc(NC(=O)[C@@H]3CCCN3C(=O)c3cc4ccccc4cn3)cc2)cc1)[C@@H]1CCCN1C(=O)c1cc2ccccc2cn1 the EC50 [1] was over 5 µM, the CC50 at 72 h [2] was over 10 µM and the EC50 [3] was 0.28 µM. For the same compound, the EC50 [4] was 3.1 µM.
